In PMC7032195 (Asian Journal of Pharmaceutical Sciences, 2018):
Where two headings read alike, the source gives them in different places.

What was measured:
MCF-7 cells = test: MTT assay of DTX, RES and their combinations at different mass ratios; type: cell-based; settings: Homo sapiens
Summary of the method: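 MCF-7 cells seeded at 6000 cells/well 12 h before dosing, then exposed to each test compound alone (0–50.0 or 0–100.0 µg/ml) or as 1:1 combinations (2.5+2.5 to 50+50 µg/ml); DMEM vehicle control. After two days, OD read at 490 nm. Six replicate wells per condition, at least three independent repeats. Combination index calculated for 2:1, 1:1 and 1:2 mass ratios.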

[1] = Pharmacokinetics after intravenous injection in rats; type: in vivo, Sprague-Dawley rats; settings: i.v., 10 mg/kg
Summary of the method: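 Male Sprague-Dawley rats (~200 g), n = 3, received ethanol solutions or co-loaded mPEG-PDLA micelles i.v. at 10 mg/kg. Orbital plexus blood was drawn into heparin tubes at 0.083–12 h. Plasma was separated at 5000 rpm for 10 min and stored at −20 °C. Carbamazepine was the internal standard, with methyl tert-butyl ether extraction. UV detection was at 228 or 306 nm. Parameters are mean ± SD.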

[2] = MCF7, read-out: IC50 in MCF-7 cells

IC50 (MCF-7 cells; MCF7, read-out: IC50 (µg/ml) DTX)	IC50 (MCF-7 cells; [2])	V ([1]; analyte DTX)	IC50 (MCF-7 cells; MCF7, read-out: IC50 (µg/ml) RES)	V ([1]; analyte RES)	Structure (SMILES)
10.4 ± 0.43 µg/mL	10.4 µg/mL	3.79 ± 0.83 L/kg	–	–	CC(=O)O[C@@]12CO[C@@H]1C[C@H](O)[C@@]1(C)C(=O)[C@H](O)C3=C(C)[C@@H](OC(=O)[C@H](O)[C@@H](NC(=O)OC(C)(C)C)c4ccccc4)C[C@@](O)([C@@H](OC(=O)c4ccccc4)[C@H]21)C3(C)C [DTX, docetaxel]
–	23 µg/mL	–	23 ± 0.54 µg/mL	3.45 ± 2.93 L/kg	Oc1ccc(/C=C/c2cc(O)cc(O)c2)cc1 [RES, resveratrol]
